Kir21 block = inhibitors of mouse Kir2.1 inward-rectifier potassium channel; actives 0.85% (n = 310,000); HEK293-Kir2.1, FluxOR thallium flux fluorescence; active compounds read low; B-score at 10 µM; Inward rectifier potassium channel 2 (Mus musculus), P35561;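 active = fluorescence ratio B-score at or below minus 3 SD of library scores, with starting-brightness B-score within 2 SD, cut at about -4.2 in these data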;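 also: channel flux triggered by added potassium and thallium sulfate stimulus; B-score of peak minus minimum fluorescence over baseline after thallium stimulus; more negative B-score means stronger Kir2.1 block with less thallium influx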
Target sequence (P35561 whole entry, looked up): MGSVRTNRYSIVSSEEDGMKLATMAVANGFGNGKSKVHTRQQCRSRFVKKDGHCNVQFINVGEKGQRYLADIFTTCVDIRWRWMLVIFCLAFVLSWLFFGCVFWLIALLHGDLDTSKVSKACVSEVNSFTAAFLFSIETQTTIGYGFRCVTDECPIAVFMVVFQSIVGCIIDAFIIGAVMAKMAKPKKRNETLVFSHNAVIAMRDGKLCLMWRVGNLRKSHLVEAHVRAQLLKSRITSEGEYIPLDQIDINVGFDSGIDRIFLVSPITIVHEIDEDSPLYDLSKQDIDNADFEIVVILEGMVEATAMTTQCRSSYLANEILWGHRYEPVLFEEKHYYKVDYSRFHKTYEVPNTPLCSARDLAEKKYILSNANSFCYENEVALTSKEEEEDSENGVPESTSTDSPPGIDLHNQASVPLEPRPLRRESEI
hERG rescue = hERG rescue from dofetilide block, primary screen, cell-based, CHO-hERG, FluxOR thallium flux, dofetilide IC70 | Voltage-gated inwardly rectifying potassium channel KCNH2 (Homo sapiens), Q12809 | dofetilide IC70 present | activation (rescue from dofetilide block), less the hit threshold, % at 10 µM | actives 0.51% (n = 310,000);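 active = activation above the mean of controls blocked by dofetilide plus 5 SD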;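 also: thallium influx through hERG after potassium depolarization seen as dye fluorescence rise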
KCNQ1 inh = inhibitors of human KCNQ1 channel, primary screen, cell-based, thallium flux, high-throughput; CHO-K1 KCNQ1, FluxOR thallium flux fluorescence; active compounds read high; B-score at 10 µM; actives 1.3% (n = 310,000);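 active = compounds whose thallium flux B-score, printed positive for inhibition, exceeds three library SD while starting fluorescence stays within three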;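 also: channel opened by potassium depolarization with thallium stimulus after 20 min compound exposure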
KCNQ1 act = potentiators or activators of KCNQ1 channel, primary screen, cell-based, thallium flux, high-throughput | CHO-K1 KCNQ1, thallium flux FluxOR fluorescence; active compounds read high | actives 0.35% (n = 310,000) | Potassium voltage-gated channel subfamily KQT member 1 (Homo sapiens), P51787 | B-score at 10 µM;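 active = fluorescence ratio B-score, a plate-corrected score, at least three library SD, with initial intensity B-score within 5 SD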
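Schedule – 37 °C overnight plating, 90-min dark dye load, 20-min compound pretreatment · System – stable KCNQ1 CHO-K1 line · Probe or stimulus – thallium- and potassium-containing depolarizing buffer · Measured by – kinetic FluxOR fluorescence, 10 s baseline plus 110 s post-stimulus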
KCNK9 inh = KCNK9 potassium channel inhibitors, primary screen, HEK293 cells, thallium flux; Potassium channel subfamily K member 9 (Homo sapiens), Q9NPC2; actives 1.2% (n = 310,000); FluxOR thallium flux fluorescence; active compounds read low; AID 488922, 2010; B-score at 10 µM;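 active = ratio B-score over 3 SD below the library mean, with starting fluorescence within 5 SD of its mean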;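 also: negative B-score means less thallium flux so channel inhibition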
KCNK3 inh = human KCNK3 channel inhibitors, primary screen, CHO cells, FluxOR thallium flux, B-score. Potassium channel subfamily K member 3 (Homo sapiens), O14649. B-score at 10 µM. actives 0.84% (n = 340,000). FluxOR fluorescence; active compounds read low;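 active = B-score under library mean minus 4 SD, starting fluorescence ratio at most library mean plus 5 SD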;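 also: more negative B-score means stronger inhibition of thallium flux through KCNK3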
Of the large screens only hits and unclear results are named; the others gave an inactive call. In the library only some 3.7% were active in any assay of this set; here they are far more common.

CSC1=NC(C(Cl)(Cl)Cl)N=C(c2ccccc2)N1 (stereo unspecified)	hERG rescue 8.6
CC1(NC(=O)NCCCCCCNC(=O)NC2(C)CCS(=O)(=O)C2)CCS(=O)(=O)C1 (stereo unspecified)	none
C=CCn1c(SCc2ccc(C(=O)Nc3nccs3)cc2)nnc1-c1ccc(C)c(Cl)c1	KCNK9 inh -7.2
COc1cccc(N=C2NC(=O)/C(=C/c3cc([N+](=O)[O-])ccc3O)S2)c1	KCNQ1 inh 7
Fc1ccc(CSc2ccc3nnc(-c4cccnc4)n3n2)cc1	none
CCS(=O)(=O)N1CCC2(CC1)OCCN2S(=O)(=O)c1ccc(C)cc1	none
COc1ccc(CNC(=O)CN(C)Cc2ccc(SC)cc2)cc1	Kir21 block -6.8
O=C1Cc2cc(S(=O)(=O)N3CCN(c4cccc(Cl)c4)CC3)ccc2N1	none
Cc1ccc(C2=NN(C(=O)c3ccco3)C(O)(C(F)(F)F)C2)cc1 (stereo unspecified)	Kir21 block -4.6
CC(C)Cn1c(SCC(=O)c2ccc(Cl)s2)nnc1-c1ccco1	Kir21 block -9.37
Cc1nc2scc(C)n2c(=O)c1S(=O)(=O)NCC1CCN(Cc2ccc(F)cc2)CC1	none
CC(C)CCNC(=O)Cn1c(=O)oc2cc(S(=O)(=O)N3CCc4ccccc43)ccc21	KCNK9 inh -9.2
CCN1CCc2c(sc(NC(=O)c3ccc(S(=O)(=O)N(C)c4ccccc4)cc3)c2C(=O)NC)C1	KCNQ1 inh 21
Cc1nc(NN)nc(NCc2ccccc2)n1	hERG rescue 7.1
COc1ccc(NC(C)C(=O)Nc2ccc(C#N)cc2)cc1Cl (stereo unspecified)	none
CC(C)(C)NC(=O)C(=O)NNC(=O)c1ccc(C(C)(C)C)cc1	hERG rescue 14.9, KCNQ1 act 20
NC1=NC2(CCC(c3ccccc3)CC2)n2c(nc3ccccc32)N1 (stereo unspecified)	KCNK9 inh -7.9
COc1ccc(CN(CC(O)COc2cccc3[nH]cc(C)c23)C(C)(C)C)cc1 (stereo unspecified)	none
Cn1c(-c2ccc3c(c2)OCO3)cnc1NCc1cccc(Cl)c1	none
CCC(C)C(NC(=O)c1ccccc1NC(=O)c1ccc(OC)cc1)C(=O)NCc1ccco1 (stereo unspecified)	KCNQ1 inh 7
COc1ccc(C[C@H]2CN3C(=NC[C@@H]3Cc3ccccc3)N2CCNC(=O)c2ccc(C)c(Br)c2)cc1	Kir21 block -4.25, KCNQ1 inh 9
O=C(Cn1c(=O)oc2cc(S(=O)(=O)N3CCc4ccccc43)ccc21)NC1CCCC1	KCNK9 inh -8.8
CC(C)(C)NC(=O)NC(=O)COC(=O)c1c(F)cccc1Cl	none
CCCNC(=O)c1ccccc1NC(=O)c1ccc(CSc2ccccc2)cc1	KCNQ1 inh 6
Cc1cc(C)c(S(=O)(=O)c2cccc(C(F)(F)F)c2)c(=O)[nH]1	none
Cc1ccc(S(=O)(=O)N2CCOCC2)cc1NC(=O)CSc1nnc(NC2CC2)s1	none (no result: Kir21 block, hERG rescue, KCNQ1 inh, KCNQ1 act, KCNK9 inh)
CCCc1nc2ccc(NC(=O)c3cccs3)cc2c(=O)n1Cc1ccccc1Cl	KCNK9 inh -6.77
COC(=O)c1ccc(CNC(=O)C23CC4CC(CC(C4)C2)C3)cc1	none
C/C(=C\c1ccc2c(c1)OCO2)C1Nc2cccc3cccc(c23)N1	none (no result: Kir21 block, hERG rescue, KCNQ1 inh, KCNQ1 act, KCNK9 inh)
CCC1CCC(C(=O)NC(C(=O)NCCN2CCOCC2)C(C)C)CC1 (stereo unspecified)	none
CCn1ccc(C(=O)Nc2ccc3c(c2)CCC3)n1	none
Cc1ccc(-n2cccc2/C=C2/C(=N)N3C(=NC2=O)SN=C3S(C)(=O)=O)cc1	KCNQ1 inh 10
CCCN(C(=O)c1cnccn1)c1c(N)n(Cc2ccccc2)c(=O)[nH]c1=O	none (no result: Kir21 block, hERG rescue, KCNQ1 inh, KCNQ1 act, KCNK9 inh)
CCOc1ccc(Cc2c(Cl)nc(SC)nc2N(C)C)cc1	KCNK9 inh -7.57
COC(=O)[C@]1(C)N[C@H](c2ccc(-c3cccc(Cl)c3)cc2)[C@@H]2C(=O)N(C)C(=O)[C@@H]21	none (no result: Kir21 block, hERG rescue, KCNQ1 inh, KCNQ1 act, KCNK9 inh)
